Experimental data as given in paper PMC5621377 (Clinical cancer research : an official journal of the …, 2016).

Tested on: patients with Rb+ advanced solid tumors or lymphomas
Experiment: Safety assessments, adverse events
Format: in vivo, human
In short: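 Oral test compound given daily 3-weeks-on/1-week-off in 28-day cycles, with doses escalated by a Bayesian logistic regression model with overdose control. Safety assessments, including ECGs, were done at baseline and at regular intervals. AEs were graded by CTCAE v4.0 and classed as suspected related to treatment. All patients dosed at least once were included; summaries were descriptive per dose level.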

[1] = 50 mg 3-weeks-on/1-week-off, n = 4
[2] = 70 mg 3-weeks-on/1-week-off, n = 2
[3] = 140 mg 3-weeks-on/1-week-off, n = 4
[4] = 260 mg 3-weeks-on/1-week-off, n = 4
[5] = 280 mg 3-weeks-on/1-week-off, n = 4
[6] = 350 mg 3-weeks-on/1-week-off, n = 5
[7] = 400 mg 3-weeks-on/1-week-off, n = 5

CN(C)C(=O)c1cc2cnc(Nc3ccc(N4CCNCC4)cn3)nc2n1C1CCCC1 [ribociclib]
Anemia, Grade 3/4, AE suspected related to study treatment [1]: 0 n (%) | Anemia, Grade All, AE suspected related to study treatment [1]: 0 n (%) | Appetite decreased, Grade 3/4, AE suspected related to study treatment [1]: 0 n (%) | Appetite decreased, Grade All, AE suspected related to study treatment [1]: 0 n (%) | Blood creatinine increased, Grade 3/4, AE suspected related to study treatment [1]: 0 n (%) | Blood creatinine increased, Grade All, AE suspected related to study treatment [1]: 0 n (%) | Diarrhea, Grade 3/4, AE suspected related to study treatment [1]: 0 n (%) | Diarrhea, Grade All, AE suspected related to study treatment [1]: 0 n (%) | Fatigue, Grade 3/4, AE suspected related to study treatment [1]: 0 n (%) | Fatigue, Grade All, AE suspected related to study treatment [1]: 2 (50) n (%) | Leukopenia, Grade 3/4, AE suspected related to study treatment [1]: 0 n (%) | Leukopenia, Grade All, AE suspected related to study treatment [1]: 0 n (%) | Lymphopenia, Grade 3/4, AE suspected related to study treatment [1]: 0 n (%) | Lymphopenia, Grade All, AE suspected related to study treatment [1]: 0 n (%) | Nausea, Grade 3/4, AE suspected related to study treatment [1]: 0 n (%) | Nausea, Grade All, AE suspected related to study treatment [1]: 0 n (%) | Neutropenia, Grade 3/4, AE suspected related to study treatment [1]: 0 n (%) | Neutropenia, Grade All, AE suspected related to study treatment [1]: 0 n (%) | Thrombocytopenia, Grade 3/4, AE suspected related to study treatment [1]: 0 n (%) | Thrombocytopenia, Grade All, AE suspected related to study treatment [1]: 0 n (%) | Vomiting, Grade 3/4, AE suspected related to study treatment [1]: 0 n (%) | Vomiting, Grade All, AE suspected related to study treatment [1]: 0 n (%) | Anemia, Grade 3/4, AE suspected related to study treatment [2]: 0 n (%) | Anemia, Grade All, AE suspected related to study treatment [2]: 0 n (%) | Appetite decreased, Grade 3/4, AE suspected related to study treatment [2]: 0 n (%) | Appetite decreased, Grade All, AE suspected related to study treatment [2]: 0 n (%) | Blood creatinine increased, Grade 3/4, AE suspected related to study treatment [2]: 0 n (%) | Blood creatinine increased, Grade All, AE suspected related to study treatment [2]: 0 n (%) | Diarrhea, Grade 3/4, AE suspected related to study treatment [2]: 0 n (%) | Diarrhea, Grade All, AE suspected related to study treatment [2]: 0 n (%) | Fatigue, Grade 3/4, AE suspected related to study treatment [2]: 0 n (%) | Fatigue, Grade All, AE suspected related to study treatment [2]: 2 (100) n (%) | Leukopenia, Grade 3/4, AE suspected related to study treatment [2]: 0 n (%) | Leukopenia, Grade All, AE suspected related to study treatment [2]: 0 n (%) | Lymphopenia, Grade 3/4, AE suspected related to study treatment [2]: 0 n (%) | Lymphopenia, Grade All, AE suspected related to study treatment [2]: 0 n (%) | Nausea, Grade 3/4, AE suspected related to study treatment [2]: 0 n (%) | Nausea, Grade All, AE suspected related to study treatment [2]: 1 (50) n (%) | Neutropenia, Grade 3/4, AE suspected related to study treatment [2]: 0 n (%) | Neutropenia, Grade All, AE suspected related to study treatment [2]: 0 n (%) | Thrombocytopenia, Grade 3/4, AE suspected related to study treatment [2]: 0 n (%) | Thrombocytopenia, Grade All, AE suspected related to study treatment [2]: 0 n (%) | Vomiting, Grade 3/4, AE suspected related to study treatment [2]: 0 n (%) | Vomiting, Grade All, AE suspected related to study treatment [2]: 1 (50) n (%) | Anemia, Grade 3/4, AE suspected related to study treatment [3]: 0 n (%) | Anemia, Grade All, AE suspected related to study treatment [3]: 0 n (%) | Appetite decreased, Grade 3/4, AE suspected related to study treatment [3]: 0 n (%) | Appetite decreased, Grade All, AE suspected related to study treatment [3]: 1 (25) n (%) | Blood creatinine increased, Grade 3/4, AE suspected related to study treatment [3]: 0 n (%) | Blood creatinine increased, Grade All, AE suspected related to study treatment [3]: 0 n (%) | Diarrhea, Grade 3/4, AE suspected related to study treatment [3]: 0 n (%) | Diarrhea, Grade All, AE suspected related to study treatment [3]: 0 n (%) | Fatigue, Grade 3/4, AE suspected related to study treatment [3]: 0 n (%) | Fatigue, Grade All, AE suspected related to study treatment [3]: 3 (75) n (%) | Leukopenia, Grade 3/4, AE suspected related to study treatment [3]: 0 n (%) | Leukopenia, Grade All, AE suspected related to study treatment [3]: 0 n (%) | Lymphopenia, Grade 3/4, AE suspected related to study treatment [3]: 0 n (%) | Lymphopenia, Grade All, AE suspected related to study treatment [3]: 0 n (%) | Nausea, Grade 3/4, AE suspected related to study treatment [3]: 0 n (%) | Nausea, Grade All, AE suspected related to study treatment [3]: 0 n (%) | Neutropenia, Grade 3/4, AE suspected related to study treatment [3]: 0 n (%) | Neutropenia, Grade All, AE suspected related to study treatment [3]: 0 n (%) | Thrombocytopenia, Grade 3/4, AE suspected related to study treatment [3]: 0 n (%) | Thrombocytopenia, Grade All, AE suspected related to study treatment [3]: 0 n (%) | Vomiting, Grade 3/4, AE suspected related to study treatment [3]: 0 n (%) | Vomiting, Grade All, AE suspected related to study treatment [3]: 0 n (%) | Anemia, Grade 3/4, AE suspected related to study treatment [4]: 0 n (%) | Anemia, Grade All, AE suspected related to study treatment [4]: 0 n (%) | Appetite decreased, Grade 3/4, AE suspected related to study treatment [4]: 0 n (%) | Appetite decreased, Grade All, AE suspected related to study treatment [4]: 0 n (%) | Blood creatinine increased, Grade 3/4, AE suspected related to study treatment [4]: 0 n (%) | Blood creatinine increased, Grade All, AE suspected related to study treatment [4]: 0 n (%) | Diarrhea, Grade 3/4, AE suspected related to study treatment [4]: 0 n (%) | Diarrhea, Grade All, AE suspected related to study treatment [4]: 0 n (%) | Fatigue, Grade 3/4, AE suspected related to study treatment [4]: 0 n (%) | Fatigue, Grade All, AE suspected related to study treatment [4]: 4 (100) n (%) | Leukopenia, Grade 3/4, AE suspected related to study treatment [4]: 0 n (%) | Leukopenia, Grade All, AE suspected related to study treatment [4]: 1 (25) n (%) | Lymphopenia, Grade 3/4, AE suspected related to study treatment [4]: 0 n (%) | Lymphopenia, Grade All, AE suspected related to study treatment [4]: 2 (50) n (%) | Nausea, Grade 3/4, AE suspected related to study treatment [4]: 0 n (%) | Nausea, Grade All, AE suspected related to study treatment [4]: 0 n (%) | Neutropenia, Grade 3/4, AE suspected related to study treatment [4]: 0 n (%) | Neutropenia, Grade All, AE suspected related to study treatment [4]: 0 n (%) | Thrombocytopenia, Grade 3/4, AE suspected related to study treatment [4]: 0 n (%) | Thrombocytopenia, Grade All, AE suspected related to study treatment [4]: 0 n (%) | Vomiting, Grade 3/4, AE suspected related to study treatment [4]: 0 n (%) | Vomiting, Grade All, AE suspected related to study treatment [4]: 0 n (%) | Anemia, Grade 3/4, AE suspected related to study treatment [5]: 0 n (%) | Anemia, Grade All, AE suspected related to study treatment [5]: 0 n (%) | Appetite decreased, Grade 3/4, AE suspected related to study treatment [5]: 0 n (%) | Appetite decreased, Grade All, AE suspected related to study treatment [5]: 2 (50) n (%) | Blood creatinine increased, Grade 3/4, AE suspected related to study treatment [5]: 0 n (%) | Blood creatinine increased, Grade All, AE suspected related to study treatment [5]: 0 n (%) | Diarrhea, Grade 3/4, AE suspected related to study treatment [5]: 0 n (%) | Diarrhea, Grade All, AE suspected related to study treatment [5]: 1 (25) n (%) | Fatigue, Grade 3/4, AE suspected related to study treatment [5]: 0 n (%) | Fatigue, Grade All, AE suspected related to study treatment [5]: 1 (25) n (%) | Leukopenia, Grade 3/4, AE suspected related to study treatment [5]: 0 n (%) | Leukopenia, Grade All, AE suspected related to study treatment [5]: 1 (25) n (%) | Lymphopenia, Grade 3/4, AE suspected related to study treatment [5]: 1 (25) n (%) | Lymphopenia, Grade All, AE suspected related to study treatment [5]: 1 (25) n (%) | Nausea, Grade 3/4, AE suspected related to study treatment [5]: 0 n (%) | Nausea, Grade All, AE suspected related to study treatment [5]: 2 (50) n (%) | Neutropenia, Grade 3/4, AE suspected related to study treatment [5]: 0 n (%) | Neutropenia, Grade All, AE suspected related to study treatment [5]: 1 (25) n (%) | Thrombocytopenia, Grade 3/4, AE suspected related to study treatment [5]: 0 n (%) | Thrombocytopenia, Grade All, AE suspected related to study treatment [5]: 1 (25) n (%) | Vomiting, Grade 3/4, AE suspected related to study treatment [5]: 0 n (%) | Vomiting, Grade All, AE suspected related to study treatment [5]: 0 n (%) | Anemia, Grade 3/4, AE suspected related to study treatment [6]: 0 n (%) | Anemia, Grade All, AE suspected related to study treatment [6]: 2 (40) n (%) | Appetite decreased, Grade 3/4, AE suspected related to study treatment [6]: 0 n (%) | Appetite decreased, Grade All, AE suspected related to study treatment [6]: 1 (20) n (%) | Blood creatinine increased, Grade 3/4, AE suspected related to study treatment [6]: 0 n (%) | Blood creatinine increased, Grade All, AE suspected related to study treatment [6]: 3 (60) n (%) | Diarrhea, Grade 3/4, AE suspected related to study treatment [6]: 0 n (%) | Diarrhea, Grade All, AE suspected related to study treatment [6]: 1 (20) n (%) | Fatigue, Grade 3/4, AE suspected related to study treatment [6]: 0 n (%) | Fatigue, Grade All, AE suspected related to study treatment [6]: 1 (20) n (%) | Leukopenia, Grade 3/4, AE suspected related to study treatment [6]: 0 n (%) | Leukopenia, Grade All, AE suspected related to study treatment [6]: 2 (40) n (%) | Lymphopenia, Grade 3/4, AE suspected related to study treatment [6]: 1 (20) n (%) | Lymphopenia, Grade All, AE suspected related to study treatment [6]: 1 (20) n (%) | Nausea, Grade 3/4, AE suspected related to study treatment [6]: 0 n (%) | Nausea, Grade All, AE suspected related to study treatment [6]: 2 (40) n (%) | Neutropenia, Grade 3/4, AE suspected related to study treatment [6]: 0 n (%) | Neutropenia, Grade All, AE suspected related to study treatment [6]: 1 (20) n (%) | Thrombocytopenia, Grade 3/4, AE suspected related to study treatment [6]: 0 n (%) | Thrombocytopenia, Grade All, AE suspected related to study treatment [6]: 0 n (%) | Vomiting, Grade 3/4, AE suspected related to study treatment [6]: 0 n (%) | Vomiting, Grade All, AE suspected related to study treatment [6]: 2 (40) n (%) | Anemia, Grade 3/4, AE suspected related to study treatment [7]: 0 n (%) | Anemia, Grade All, AE suspected related to study treatment [7]: 2 (40) n (%) | Appetite decreased, Grade 3/4, AE suspected related to study treatment [7]: 0 n (%) | Appetite decreased, Grade All, AE suspected related to study treatment [7]: 0 n (%) | Blood creatinine increased, Grade 3/4, AE suspected related to study treatment [7]: 0 n (%) | Blood creatinine increased, Grade All, AE suspected related to study treatment [7]: 1 (20) n (%) | Diarrhea, Grade 3/4, AE suspected related to study treatment [7]: 0 n (%) | Diarrhea, Grade All, AE suspected related to study treatment [7]: 0 n (%) | Fatigue, Grade 3/4, AE suspected related to study treatment [7]: 0 n (%) | Fatigue, Grade All, AE suspected related to study treatment [7]: 1 (20) n (%) | Leukopenia, Grade 3/4, AE suspected related to study treatment [7]: 0 n (%) | Leukopenia, Grade All, AE suspected related to study treatment [7]: 1 (20) n (%) | Lymphopenia, Grade 3/4, AE suspected related to study treatment [7]: 0 n (%) | Lymphopenia, Grade All, AE suspected related to study treatment [7]: 0 n (%) | Nausea, Grade 3/4, AE suspected related to study treatment [7]: 0 n (%)
